In the library only some 2.8% were active in any assay of this set; here they are far more common.
dFosB act-1 = mouse delta FosB homodimer activation. activation, % at 25 µM. P13346. 0.99% of 340,000 active. purified delta FosB, TAMRA-CDK5 oligo fluorescence polarization; percent of positive-control signal above neutral wells;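 active means mean activation above about 17%, with every replicate also reaching it, limit read from the data, passing the limit was not always enough; inconclusive means only one of the two conditions met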
CAL PDZ FP-1 = blocks peptide binding to the human CAL PDZ domain. AID 602252. purified CAL PDZ, TMR-peptide fluorescence polarization, 1 h. inhibition, % at 24.9 µM. 0.92% of 300,000 active. Q9HD26;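 active means mean inhibition of at least 30% with at least half of replicates also reaching 30%; inconclusive means no clear call, values can overlap the other calls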
SR-BI HDL uptake = mouse SR-BI HDL lipid transfer inhibition; Q61009; ldlA[mSR-BI] CHO cells, DiI-HDL uptake fluorescence, 3 h; inhibition, % at 12.5 µM; 0.96% of 320,000 active; AID 488896;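 active means mean replicate inhibition of at least 70% and a set share of replicates each scoring 70 or more; inconclusive means meets just one of the two criteria; inactive means fails both criteria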
Target sequence (Q61009 whole entry, looked up): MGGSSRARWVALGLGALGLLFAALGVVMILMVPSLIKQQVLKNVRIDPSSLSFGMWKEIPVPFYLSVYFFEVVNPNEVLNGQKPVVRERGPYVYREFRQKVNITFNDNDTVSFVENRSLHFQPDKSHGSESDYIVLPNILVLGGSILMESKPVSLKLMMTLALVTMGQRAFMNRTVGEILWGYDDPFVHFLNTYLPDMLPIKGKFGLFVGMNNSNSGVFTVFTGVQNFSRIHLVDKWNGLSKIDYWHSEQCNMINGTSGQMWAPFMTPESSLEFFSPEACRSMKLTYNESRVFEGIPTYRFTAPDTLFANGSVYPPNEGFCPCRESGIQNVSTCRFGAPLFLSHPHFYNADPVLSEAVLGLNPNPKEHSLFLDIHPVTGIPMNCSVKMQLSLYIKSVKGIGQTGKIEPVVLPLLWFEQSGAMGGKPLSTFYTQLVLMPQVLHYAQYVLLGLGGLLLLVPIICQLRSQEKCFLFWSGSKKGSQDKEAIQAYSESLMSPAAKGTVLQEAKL
SR-BI uptake up = enhances SR-BI lipid uptake from DiI-HDL | CHO ldlA[mSR-BI] cells, DiI-HDL uptake fluorescence, 3 h; 100 = double the neutral-control signal | activation, % at 12.5 µM | 0.096% of 320,000 active;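 active means mean replicate activation of at least 60% and every replicate at or above 60%; inconclusive means mean or all-replicate condition met, but not both; inactive means mean below 60% and not all replicates reaching 60%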
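Test system: SR-BI-overexpressing, LDLR-lacking CHO cells. Measured by: DiI fluorescence, bottom read. Medium: Ham's F12 with 0.5% BSA, HEPES 25 mM, pH 7.4. Timing: 3 h uptake period with compound, 37 °C.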
CAL PDZ FP-2 = inhibitors of human CAL PDZ peptide binding; Q9HD26; purified CAL PDZ, TMR-peptide fluorescence polarization, 1 h; inhibition, % at 20 µM; 0.02% of 330,000 active; AID 504414;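 active means highest replicate inhibition of at least 40%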
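Test system: tagged CAL PDZ domain / Buffer or medium: sodium phosphate/NaCl buffer pH 7.4 with TCEP, IgG, Thesit / Reagent: TMR-labelled reporter peptide T*-PRC34 bound in PDZ groove / Compound dosing: single point, 20 µM / Schedule: 1 h incubation at room temperature before polarization reading / Technique: fluorescence polarization (mP) / Benchmarks: unlabelled peptide, DMSO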
dFosB act-2 = enhances mouse delta FosB homodimer binding to DNA; AID 588690; activation, % at 24.9 µM; shares compounds with dFosB act-1; purified delta FosB, TAMRA-CDK5 oligo fluorescence polarization; normalised: neutral wells 0, positive control 100; 2,400 tested, under 10 active;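 active means highest replicate activation at or above 34% and every replicate reaching that threshold; inconclusive means meets only one of the two criteria; inactive means meets neither criterion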;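 further: higher polarization means more probe DNA bound by delta FosB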
A number is an active result.

Results for O=C(CSc1nc2ncc(Cl)cc2[nH]1)c1c[nH]c2ccccc12 ?
dFosB act-1: 21.5; CAL PDZ FP-1: inactive; SR-BI HDL uptake: inactive; SR-BI uptake up: inactive; CAL PDZ FP-2: inactive; dFosB act-2: inactive

Results for O=C(COC(=O)CNC(=O)c1ccc(Br)cc1)Nc1nnc(-c2ccccc2)o1 ?
dFosB act-1: 20; CAL PDZ FP-1: inactive; SR-BI HDL uptake: inactive; SR-BI uptake up: inactive; CAL PDZ FP-2: inactive; dFosB act-2: inactive

What do the screens show for `O=C(C[C@@H]1C/C=C\CCCC(=O)OC[C@@H]2CCCN2C1=O)NCCO`?
dFosB act-1: inactive; CAL PDZ FP-1: inactive; SR-BI HDL uptake: inactive; SR-BI uptake up: inactive; CAL PDZ FP-2: inactive

Results for CCCCC(=O)Nc1cccc(NC(=O)CC)c1 ?
dFosB act-1: inactive; CAL PDZ FP-1: inactive; SR-BI HDL uptake: inactive; SR-BI uptake up: inactive; CAL PDZ FP-2: inactive

Results for Cc1ccc2nc(SCC(=O)NCc3ccccc3)nc(=O)n2c1 ?
dFosB act-1: inactive; CAL PDZ FP-1: inactive; SR-BI HDL uptake: inactive; SR-BI uptake up: inactive; CAL PDZ FP-2: inactive

What do the screens show for `O=C(N/N=C/c1ccc(OC(=O)c2ccco2)cc1)c1ccncc1`?
dFosB act-1: inactive; CAL PDZ FP-1: inactive; SR-BI HDL uptake: inactive; SR-BI uptake up: inactive; CAL PDZ FP-2: inactive

Results for Cc1ccc(NC(=O)c2cc(-c3cc(Cl)ccc3O)n[nH]2)cc1C ?
dFosB act-1: 22; CAL PDZ FP-1: inactive; SR-BI HDL uptake: inactive; SR-BI uptake up: inactive; CAL PDZ FP-2: inactive; dFosB act-2: inactive

What do the screens show for `Cc1cccc(NS(=O)(=O)c2ccc3c(c2)Cc2cc(S(=O)(=O)Nc4cccc(C)c4C)ccc2-3)c1C`?
dFosB act-1: 24; CAL PDZ FP-1: inactive; SR-BI HDL uptake: inactive; SR-BI uptake up: inactive; CAL PDZ FP-2: inactive; dFosB act-2: inactive

How did COc1ccc(/C=C(\NC(=O)c2ccc(OC)cc2)C(=O)N2CCCCC2)cc1 do in these assays?
dFosB act-1: inactive; SR-BI HDL uptake: inactive; SR-BI uptake up: inactive; CAL PDZ FP-2: inactive

What do the screens show for `CC(=O)c1nn(-c2cccc(Br)c2)cc1C(=O)c1ccc(Cl)cc1`?
dFosB act-1: 28.2; CAL PDZ FP-1: inactive; SR-BI HDL uptake: inactive; SR-BI uptake up: inactive; CAL PDZ FP-2: inactive; dFosB act-2: inactive

How did CN(C(=O)COC(=O)/C=C/c1ccc2c(c1)OCO2)c1c(N)n(Cc2ccccc2)c(=O)[nH]c1=O do in these assays?
dFosB act-1: 53; CAL PDZ FP-1: inactive; SR-BI HDL uptake: inactive; SR-BI uptake up: inactive; CAL PDZ FP-2: inactive; dFosB act-2: inactive

How did Cc1ccc(-c2nc(NC(=O)CSc3nnnn3-c3ccccc3)ns2)cc1 do in these assays?
dFosB act-1: 38; CAL PDZ FP-1: inactive; SR-BI HDL uptake: inactive; SR-BI uptake up: inactive; CAL PDZ FP-2: inactive; dFosB act-2: inactive

Results for N/C(=N\OC(=O)COc1ccc(Cl)cc1Br)c1cccnc1 ?
dFosB act-1: inactive; SR-BI HDL uptake: inactive; SR-BI uptake up: inactive; CAL PDZ FP-2: inactive

How did COc1ccc(C(C)=O)cc1COC(=O)CNC(=O)c1ccc(Cl)cc1 do in these assays?
dFosB act-1: inactive; CAL PDZ FP-1: inactive; SR-BI HDL uptake: inactive; SR-BI uptake up: inactive; CAL PDZ FP-2: inactive

Results for CCn1c2ccccc2c2cc(NC(=O)C(C)OC(=O)c3ccc(NC(=O)CC#N)cc3)ccc21 (stereo not drawn) ?
dFosB act-1: 18; CAL PDZ FP-1: inactive; SR-BI HDL uptake: inactive; SR-BI uptake up: inactive; CAL PDZ FP-2: inactive; dFosB act-2: inactive

Results for COc1cccc(-c2nc(NCCN3CCOCC3)c3ccccc3n2)c1O ?
dFosB act-1: inactive; CAL PDZ FP-1: inactive; SR-BI HDL uptake: inactive; SR-BI uptake up: inactive; CAL PDZ FP-2: inactive

What do the screens show for `O=C(Nc1nnc(C2CC2)s1)c1cccc(S(=O)(=O)N2CCc3ccccc32)c1`?
dFosB act-1: 51; CAL PDZ FP-1: inactive; SR-BI HDL uptake: inactive; SR-BI uptake up: inactive; CAL PDZ FP-2: inactive; dFosB act-2: inactive

Results for Cc1ccc(/C=N/NC(=O)c2ccc(NC(=O)c3ccc(Cl)cc3)cc2)o1 ?
dFosB act-1: inactive; CAL PDZ FP-1: inactive; SR-BI HDL uptake: inactive; SR-BI uptake up: inactive; CAL PDZ FP-2: inactive

Results for COc1ccc(Cl)cc1NC(=O)CSc1nc(NS(=O)(=O)c2ccc(C)cc2)cc(=O)[nH]1 ?
dFosB act-1: 28; SR-BI HDL uptake: inactive; SR-BI uptake up: inactive; CAL PDZ FP-2: inactive; dFosB act-2: inactive

How did COc1ccc2nc(NC(=O)c3ccc4ncsc4c3)sc2c1 do in these assays?
dFosB act-1: 22; SR-BI HDL uptake: inactive; SR-BI uptake up: inactive; CAL PDZ FP-2: inactive; dFosB act-2: inactive

How did CC(C)/C=C1\CC/C(=C\c2ccc(N(C)C)cc2)C1=O do in these assays?
dFosB act-1: inactive; CAL PDZ FP-1: inactive; SR-BI HDL uptake: inactive; SR-BI uptake up: inactive; CAL PDZ FP-2: inactive

What do the screens show for `COC(=O)c1ccc2c(c1)C(C)(C)C(/C=C/c1ccc(O)cc1)=[N+]2C`?
dFosB act-1: 119; CAL PDZ FP-1: inactive; SR-BI HDL uptake: inconclusive; SR-BI uptake up: inactive; dFosB act-2: inactive

Results for O=S(=O)(NC1CC1)c1ccc(S(=O)(=O)N2CCCC3(CCCCC3)C2)cc1 ?
dFosB act-1: 16; CAL PDZ FP-1: inactive; SR-BI HDL uptake: inactive; SR-BI uptake up: inactive; CAL PDZ FP-2: inactive; dFosB act-2: inactive

How did Cc1cc(NC(=O)CSc2nc(N)c(NC(=O)c3ccco3)c(=O)[nH]2)no1 do in these assays?
dFosB act-1: inactive; CAL PDZ FP-1: inactive; SR-BI HDL uptake: inactive; SR-BI uptake up: inactive; CAL PDZ FP-2: inactive

Results for Nc1ccccc1SC1CC(=O)N(c2ccc3c(c2)OCCO3)C1=O (stereo not drawn) ?
dFosB act-1: inactive; CAL PDZ FP-1: inactive; SR-BI HDL uptake: inactive; SR-BI uptake up: inactive; CAL PDZ FP-2: inactive

Results for Cc1cc(NC(=O)CSc2nc(N)c(NC(=O)c3ccccc3F)c(=O)[nH]2)no1 ?
dFosB act-1: 22; CAL PDZ FP-1: inactive; SR-BI HDL uptake: inactive; SR-BI uptake up: inactive; CAL PDZ FP-2: inactive; dFosB act-2: inactive

How did CCN(CC)C(=O)[C@H]1C[C@H](CC(=O)NCc2ccc(OC)c(OC)c2)C(=O)N2CCc3c([nH]c4cc(-c5ccco5)ccc34)[C@]12C do in these assays?
dFosB act-1: inactive; CAL PDZ FP-1: inactive; SR-BI HDL uptake: inactive; SR-BI uptake up: inactive; CAL PDZ FP-2: inactive

Results for CCOc1ccc(-c2c(C(=O)N/N=C/c3ccc(Cl)cc3)nnn2-c2nonc2N)cc1 ?
dFosB act-1: 45; CAL PDZ FP-1: inactive; SR-BI HDL uptake: inactive; SR-BI uptake up: inactive; CAL PDZ FP-2: inactive; dFosB act-2: inactive

How did O=C(N=Nc1c(O)[nH]c2ccccc12)c1cccc(S(=O)(=O)N2CCCCC2)c1 do in these assays?
dFosB act-1: inactive; CAL PDZ FP-1: inactive; SR-BI HDL uptake: inactive; SR-BI uptake up: inactive; CAL PDZ FP-2: inactive
